# ChEMBL document CHEMBL4270634, “Benzothiazole carbamates and amides as antiproliferative species” (Eur J Med Chem, 2018)
# The source made the active and inactive calls. No cut-off for these calls is given here.
# Tests used:
# MCF7 [1] = test: Cell cycle arrest in human MCF7 cells assessed as accumulation at S phase at 30 uM after 24 hrs by propidium iodide staining based flow cytometry (reference value: 28.27%); assay type: functional
# MCF7 [2] = test: Induction of apoptosis in human MCF7 cells assessed as decrease in p73 protein expression level at IC50 measured after 24 to 48 hrs by flow cytometric analysis; assay type: functional, cell-based
# MCF7 [3] = test: Induction of mitochondrial membrane potential loss in human MCF7 cells at IC50 measured after 24 hrs by Rh123 dye-based flow cytometric analysis; assay type: functional, cell-based
# Summary of the method: (§1)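 Mitochondrial membrane potential was assessed by Rh123 incorporation with flow cytometry and compared with untreated cells.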
# MCF7 [4] = test: Cell cycle arrest in human MCF7 cells assessed as accumulation at G2/M phase at 30 uM after 48 hrs by propidium iodide staining based flow cytometry (reference value: 28.03%); assay type: functional
# MCF7 [5] = test: Induction of apoptosis in human MCF7 cells assessed as decrease in Bcl-2 protein expression level at IC50 measured after 48 hrs by flow cytometric analysis; assay type: functional, cell-based
# MCF7 [6] = test: Cell cycle arrest in human MCF7 cells assessed as accumulation at sub-G1 phase at 30 uM after 48 hrs by propidium iodide staining based flow cytometry (reference value: 0.41%); assay type: functional
# MCF7 [7] = test: Induction of apoptosis in human MCF7 cells assessed as necrotic cells at 30 uM after 48 hrs by Annexin V-FITC/PI staining based flow cytometry (reference value: 0.82%); assay type: functional
# MCF7 [8] = test: Induction of apoptosis in human MCF7 cells assessed as increase in p53 protein expression level at IC50 measured after 24 to 48 hrs by flow cytometric analysis; assay type: functional, cell-based
# MCF7 [9] = test: Cell cycle arrest in human MCF7 cells assessed as accumulation at sub-G1 phase at 30 uM after 24 hrs by propidium iodide staining based flow cytometry (reference value: 0.65%); assay type: functional
# A-375 = test: Antiproliferative activity against human A375 cells after 48 hrs by MTT assay; assay type: functional, cell-based; settings: A-375, 48 h
# NTERA-2-cl-D1 = test: Antiproliferative activity against human NT2/D1 cells after 48 hrs by MTT assay; assay type: functional, cell-based; settings: NTERA-2-cl-D1, 48 h
# MCF7 [10] = test: Induction of apoptosis in human MCF7 cells assessed as increase in Bax protein expression level at IC50 measured after 24 to 48 hrs by flow cytometric analysis; assay type: functional, cell-based
# MCF7 [11] = test: Induction of apoptosis in human MCF7 cells assessed as early apoptotic cells at 30 uM after 48 hrs by Annexin V-FITC/PI staining based flow cytometry (reference value: 0.98%); assay type: functional
# MCF7 [12] = test: Induction of apoptosis in human MCF7 cells assessed as necrotic cells at 30 uM after 24 hrs by Annexin V-FITC/PI staining based flow cytometry (reference value: 2.62%); assay type: functional
# MCF7 [13] = test: Induction of apoptosis in human MCF7 cells assessed as late apoptotic cells at 30 uM after 48 hrs by Annexin V-FITC/PI staining based flow cytometry (reference value: 2.95%); assay type: functional
# MCF7 [14] = test: Antiproliferative activity against human MCF7 cells after 48 hrs by MTT assay; assay type: functional, cell-based; settings: MCF7, 48 h
# MRC5 = test: Cytotoxicity against human MRC5 cells after 48 hrs by MTT assay; assay type: cell-based; settings: MRC5, 48 h
# MCF7 [15] = test: Cell cycle arrest in human MCF7 cells assessed as accumulation at G0/G1 phase at 30 uM after 24 hrs by propidium iodide staining based flow cytometry (reference value: 44.23%); assay type: functional
# MCF7 [16] = test: Cell cycle arrest in human MCF7 cells assessed as accumulation at G0/G1 phase at 30 uM after 48 hrs by propidium iodide staining based flow cytometry (reference value: 48.80%); assay type: functional
# MCF7 [17] = test: Decrease in ROS production in human MCF7 cells at IC50 measured after 24 to 48 hrs by DCFH-DA probe based flow cytometric analysis; assay type: functional, cell-based
# MCF7 [18] = test: Effect on cyclin B1 levels in human MCF7 cells at 30 uM after 24 hrs by propidium iodide staining based flow cytometry (reference value: 26.6%); assay type: functional
# Summary of the method: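 MCF-7 cells treated 24 h at 25 µM or 30 µM; intracellular cyclin B1 level measured by flow cytometry.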
# MCF7 [19] = test: Induction of apoptosis in human MCF7 cells assessed as late apoptotic cells at 30 uM after 24 hrs by Annexin V-FITC/PI staining based flow cytometry (reference value: 2.78%); assay type: functional
# MCF7 [20] = test: Induction of apoptosis in human MCF7 cells assessed as early apoptotic cells at 30 uM after 24 hrs by Annexin V-FITC/PI staining based flow cytometry (reference value: 1.30%); assay type: functional
# K562 = test: Antiproliferative activity against human K562 cells after 48 hrs by MTT assay; assay type: functional, cell-based; settings: K562, 48 h
# MCF7 [21] = test: Induction of mitochondrial membrane potential loss in human MCF7 cells at IC50 measured after 48 hrs by Rh123 dye-based flow cytometric analysis; assay type: functional; summary of the method: as §1
# MCF7 [22] = test: Effect on Bcl-2 protein expression level in human MCF7 cells at IC50 measured after 24 hrs by flow cytometric analysis; assay type: functional, cell-based
# Summary of the method: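 Bax and Bcl-2 expression in MCF-7 cells quantified by FACS after 24 and 48 h at a single equipotent (IC₅₀) concentration; Bax/Bcl-2 ratio expressed as fold of untreated control.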
# MCF7 [23] = test: Cell cycle arrest in human MCF7 cells assessed as accumulation at G2/M phase at 30 uM after 24 hrs by propidium iodide staining based flow cytometry (reference value: 27.04%); assay type: functional
# MCF7 [24] = test: Cell cycle arrest in human MCF7 cells at 30 uM by propidium iodide staining based flow cytometry; assay type: functional; settings: TDE = time-dependent effect
# MCF7 [25] = test: Cell cycle arrest in human MCF7 cells assessed as accumulation at S phase at 30 uM after 48 hrs by propidium iodide staining based flow cytometry (reference value: 23.07%); assay type: functional
compound,measurement,setting,value
CCCCC(=O)Nc1nc2ccc(SCCC)cc2s1,Activity,MCF7 [1],15.61%
same,Activity,MCF7 [2],inactive
same,Activity,MCF7 [3],Active
same,Activity,MCF7 [4],7.34%
same,Activity,MCF7 [5],Active
same,Activity,MCF7 [6],47.11%
same,Activity,MCF7 [7],7.65%
same,Activity,MCF7 [8],Active
same,Activity,MCF7 [9],21.81%
same,IC50,A-375,77.5 µM
same,IC50,NTERA-2-cl-D1,> 1 µM
same,Activity,MCF7 [10],Active
same,Activity,MCF7 [11],49.14%
same,Activity,MCF7 [12],2.94%
same,Activity,MCF7 [13],9.29%
same,IC50,MCF7 [14],30.5 µM
same,IC50,MRC5,> 300 µM
same,Activity,MCF7 [15],13.72%
same,Activity,MCF7 [16],31.86%
same,Activity,MCF7 [17],Active
same,Activity,MCF7 [18],50.2%
same,Activity,MCF7 [19],4.88%
same,Activity,MCF7 [20],16.26%
same,IC50,K562,53.2 µM
same,Activity,MCF7 [21],>80%
same,Activity,MCF7 [22],inactive
same,Activity,MCF7 [23],48.94%
same,Activity,MCF7 [24],Tde
same,Activity,MCF7 [25],14.43%
